Data reported in paper PMC3946497 (Molecular pharmaceutics, 2013).

Experiments:
Assay type in all cases: in vivo, mouse
[1] = tested on: athymic nude mice bearing U87MG human glioma xenografts; assay: SPECT/CT imaging with SPECT quantification of tumor uptake; conditions: U87MG glioma xenograft; ~37 MBq via tail vein; imaging at 60 min p.i.
Procedure, shortened: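 Imaging dose: ~37 MBq radiotracer (~0.8 µg conjugate) in 0.1 mL saline i.v.; mice imaged under isoflurane. SPECT: multi-pinhole collimator (0.6 mm), 75 projections per 30-min frame, 2 frames. CT: 45 kV, 500 µA, 2° intervals. Tumour ROIs drawn on CT; counts converted to activity via a standard curve from sources of known activity scanned the same way; expressed as %ID/cm3.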

[2] = tested on: athymic nude mice bearing U87MG human glioma xenografts; assay: Biodistribution in athymic nude mice bearing U87MG glioma xenografts; conditions: average ± SD; for Brain uptake / Eyes uptake / Heart uptake / Intestine uptake / Kidney uptake / Liver uptake / Lungs uptake / Muscle uptake / Spleen uptake / Blood uptake / Tumor uptake: tail vein ~0.1 MBq; for Blood uptake: γ-counting; for Tumor uptake: U87MG glioma xenograft
Procedure, shortened: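 Tumour model: female athymic nu/nu mice, 4–5 weeks old, inoculated s.c. in the shoulder flank with 5 × 10^6 U87MG cells and used 4 weeks later (tumours 0.1–0.5 g; mice 20–25 g). Dosing: ~0.1 MBq radiotracer (~2 ng conjugate) in filtered saline. Groups of 5–8 killed at 5, 30, 60 and 120 min by pentobarbital overdose. Blood and organs washed, blotted, weighed and γ-counted as %ID/g.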

[3] = tested on: athymic nude mice without tumors; assay: Metabolism study; conditions: ~10 MBq via tail vein, n = 3, radio-HPLC
Procedure, shortened: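 Tumour-free athymic nude mice (n = 3), ~10 MBq radiotracer i.v. Urine (manual void): mixed 1:1 with 50% acetonitrile, spun at 8,000 rpm, supernatant 0.20 µm-filtered. Feces: homogenised, suspended in 20% acetonitrile, vortexed ~5 min, spun, filtered. Filtrates analysed by C18 HPLC at 2.5 mL/min on a 0.05% TFA water/acetonitrile gradient (10% to 30% B over 20 min).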

[4] = tested on: athymic nude mice bearing U87MG glioma xenografts; conditions: 60 min p.i.
[5] = co-injection of excess RGD2 (350 µg/mouse or 14 mg/kg), n = 6

## [^99mTc(HYNIC-Galacto-RGD2)(tricine)(TPPTS)] (bicyclic or more) [^99mTc-Galacto-RGD2]
[1]
  Tumor uptake on the basis of SPECT quantification: ~ 8.5 %ID/cm^3
[2]; 5 min p.i., n = 5
  Tumor/Blood ratio: 9.43 ± 1.19
  Tumor/Kidney ratio: 0.52 ± 0.14
  Tumor/Liver ratio: 2.66 ± 0.51
  Tumor/Lung ratio: 1.90 ± 0.21
  Tumor/Muscle ratio: 3.98 ± 0.75
  Brain uptake: 0.41 ± 0.10 %ID/g
  Eyes uptake: 1.54 ± 0.49 %ID/g
  Heart uptake: 2.36 ± 0.29 %ID/g
  Intestine uptake: 3.78 ± 0.52 %ID/g
  Kidney uptake: 18.75 ± 2.79 %ID/g
  Liver uptake: 4.00 ±1.10 %ID/g
  Lungs uptake: 5.41 ± 0.58 %ID/g
  Muscle uptake: 2.73 ± 0.89 %ID/g
  Spleen uptake: 2.97 ± 0.43 %ID/g
  Blood uptake: 1.10 ± 0.16 %ID/g
  Tumor uptake: 10.30 ± 1.67 %ID/g
[2]; 30 min p.i., n = 5
  Tumor/Blood ratio: 9.65 ± 2.03
  Tumor/Kidney ratio: 0.61 ±0.12
  Tumor/Liver ratio: 3.25 ± 0.85
  Tumor/Lung ratio: 2.19 ± 0.75
  Tumor/Muscle ratio: 7.97 ± 2.53
  Brain uptake: 0.22 ± 0.06 %ID/g
  Eyes uptake: 1.20 ± 0.50 %ID/g
  Heart uptake: 1.65 ± 1.10 %ID/g
  Intestine uptake: 4.24 ± 1.54 %ID/g
  Kidney uptake: 13.13 ± 4.75 %ID/g
  Liver uptake: 2.82 ± 1.25 %ID/g
  Lungs uptake: 4.24 ± 1.71 %ID/g
  Muscle uptake: 1.10 ± 0.25 %ID/g
  Spleen uptake: 2.53 ± 0.85 %ID/g
  Blood uptake: 0.92 ± 0.33 %ID/g
  Tumor uptake: 8.37 ± 2.13 %ID/g
[2]; 60 min p.i., n = 8
  Tumor/Blood ratio: 15.94 ± 8.85
  Tumor/Kidney ratio: 0.79 ±0.40
  Tumor/Liver ratio: 3.05 ± 1.69
  Tumor/Lung ratio: 2.73 ± 1.33
  Tumor/Muscle ratio: 9.40 ± 5.11
  Brain uptake: 0.35 ± 0.28 %ID/g
  Eyes uptake: 0.81 ± 0.39 %ID/g
  Heart uptake: 1.27 ± 0.61 %ID/g
  Intestine uptake: 5.45 ± 1.47 %ID/g
  Kidney uptake: 11.70 ± 4.06 %ID/g
  Liver uptake: 3.07 ± 2.14 %ID/g
  Lungs uptake: 2.93 ± 0.94 %ID/g
  Muscle uptake: 0.88 ± 0.34 %ID/g
  Spleen uptake: 1.99 ± 0.71 %ID/g
  Blood uptake: 0.56 ± 0.25 %ID/g
  Tumor uptake: 6.86 ± 1.33 %ID/g
[2]; 120 min p.i., n = 8
  Tumor/Blood ratio: 26.48 ± 8.71
  Tumor/Kidney ratio: 0.89 ±0.48
  Tumor/Liver ratio: 4.03 ± 2.04
  Tumor/Lung ratio: 4.38 ± 1.34
  Tumor/Muscle ratio: 12.91 ± 4.95
  Brain uptake: 0.14 ± 0.12 %ID/g
  Eyes uptake: 0.52 ± 0.15 %ID/g
  Heart uptake: 0.56 ± 0.08 %ID/g
  Intestine uptake: 3.37 ± 1.32 %ID/g
  Kidney uptake: 6.04 ± 1.92 %ID/g
  Liver uptake: 1.54 ±0.43 %ID/g
  Lungs uptake: 1.31 ± 0.23 %ID/g
  Muscle uptake: 0.47 ± 0.12 %ID/g
  Spleen uptake: 1.46 ± 0.26 %ID/g
  Blood uptake: 0.22 ± 0.03 %ID/g
  Tumor uptake: 5.61 ± 1.52 %ID/g
[3]; feces at 2 h p.i.
  Remained intact in the feces: More than 90%
[3]; urine at 30 min and 120 min p.i.
  Metabolites in the urine: no metabolites detected
[4]; [5]
  Intestine uptake in the presence of RGD2: 1.82 ± 0.86 %ID/g
  Lungs uptake in the presence of RGD2: 1.52 ± 0.27 %ID/g
  Spleen uptake in the presence of RGD2: 0.65 ± 0.07 %ID/g
[4]; co-injection of excess RGD2 (350 µg/mouse or 14 mg/kg), n = 6, average ± SD
  Tumor uptake with RGD2: 1.48 ± 0.42 %ID/g
[4]; of its origin value
  Reduction of liver uptake by co-injected excess RGD2: 50%
  Reduction of lung uptake by co-injected excess RGD2: 50%
